In ChEMBL document CHEMBL4024789, “Neutral Porphyrin Derivative Exerts Anticancer Activity by Targeting Cellular Topoisomerase I (Top1) and Promotes Apoptotic Cell Death without Stabilizing Top1-DNA Cleavage Complexes” (J Med Chem, 2018):
The source made the active and inactive calls. No cut-off for these calls is given here.

Assays:
MCF7 [1] = assay: Cytotoxicity against human MCF7 cells transfected with Top1 SiRNA assessed as reduction in cell viability by MTT assay; type: functional, cell-based
How it was run: (§1)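 MCF7 cells transfected with Top1 or control siRNA for 72 h; knockdown confirmed by Western blot with actin as loading control. Percent survival then plotted against compound concentration.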

MCF7 [2] = assay: Induction of apoptosis in human MCF7 cells at 10 to 20 uM after 12 hrs in presence of ROS inhibitor NAC by Annexin V-FITC/propidium iodide staining based confocal laser microscopic method relative to control; type: functional, cell-based
How it was run: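 MCF7 cells treated for 12 h, with or without 30 min pretreatment with NAC (10 mM). Phosphatidylserine stained with annexin V-FITC, nuclei counterstained with propidium iodide, imaged by confocal microscopy. Annexin V(+) fraction scored from about 100 cells (average ± SEM).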

MCF7 [3] = assay: Induction of PARP cleavage in human MCF7 cells at 10 uM up to 12 hrs by Western blot method; type: functional, cell-based
How it was run: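 MCF7 cells treated with 10 μM for the indicated times. Full-length and cleaved PARP1 detected by Western blot of whole-cell extracts using rabbit polyclonal PARP1 antibody.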

[4] = molecular target: T1, DNA topoisomerase 1 (Homo sapiens) (UniProt P11387); assay: Ratio of EC50 for recombinant human topoisomerase-1 expressed in baculovirus infected sf9 cells simultaneously incubated with substrate to EC50 for recombinant human topoisomerase-1 expressed in baculovirus infected sf9 cells preincubated for 5 mins followed by substrate addition
T1 sequence (whole entry): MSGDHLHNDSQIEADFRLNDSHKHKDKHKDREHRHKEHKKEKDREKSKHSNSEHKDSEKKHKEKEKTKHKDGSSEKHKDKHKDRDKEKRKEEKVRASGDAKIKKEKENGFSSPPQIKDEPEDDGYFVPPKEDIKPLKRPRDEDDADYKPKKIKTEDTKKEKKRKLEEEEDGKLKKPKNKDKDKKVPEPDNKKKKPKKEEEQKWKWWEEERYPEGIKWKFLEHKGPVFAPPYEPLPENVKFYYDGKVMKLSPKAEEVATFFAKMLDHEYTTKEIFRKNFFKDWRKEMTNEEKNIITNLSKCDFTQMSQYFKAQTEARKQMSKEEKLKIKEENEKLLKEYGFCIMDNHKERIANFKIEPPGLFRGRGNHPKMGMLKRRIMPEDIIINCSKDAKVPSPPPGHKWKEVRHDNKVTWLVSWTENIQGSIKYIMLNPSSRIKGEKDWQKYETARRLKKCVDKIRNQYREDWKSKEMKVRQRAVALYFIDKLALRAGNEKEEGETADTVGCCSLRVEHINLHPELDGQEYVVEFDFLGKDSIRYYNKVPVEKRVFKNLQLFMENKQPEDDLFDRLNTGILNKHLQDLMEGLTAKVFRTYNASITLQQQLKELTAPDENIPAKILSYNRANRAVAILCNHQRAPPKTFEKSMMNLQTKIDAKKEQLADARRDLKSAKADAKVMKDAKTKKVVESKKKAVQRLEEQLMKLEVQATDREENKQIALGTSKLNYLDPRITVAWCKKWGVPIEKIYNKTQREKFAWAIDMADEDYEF
How it was run: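 Recombinant human Top1 purified from baculovirus-infected Sf-9 cells; 30 fmol enzyme with 90 fmol supercoiled pBS (SK+) DNA (3:1 molar ratio) in relaxation buffer. Compound either preincubated with enzyme 5 min before DNA, or added simultaneously; then 37 °C, 15 min. Relaxation on 1% agarose; % inhibition quantified, EC50 from three experiments (mean ± SD).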

[5] = Cytotoxicity against human NIH:OVCAR3 cells assessed as reduction in cell viability by MTT assay; type: functional, cell-based; details: OVCAR-3
How it was run: (§2)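 Survival of each cell line measured across a range of compound concentrations. Percent inhibition of viability at each concentration calculated against untreated control and IC50 estimated. MEFs were TDP1+/+ and TDP1–/– primary cells. Mean ± SD of at least three experiments in duplicate.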

MCF7 [6] = assay: Cytotoxicity against human MCF7 cells transfected with control SiRNA assessed as reduction in cell viability by MTT assay; type: functional, cell-based; how it was run: as §1
[7] = molecular target: T1, DNA topoisomerase 1 (Homo sapiens); assay: Inhibition of topoisomerase-1 in human MCF7 whole cell extracts at 0.25 to 5 uM using supercoiled pBS SK(+) DNA as substrate after 15 mins by ethidium bromide staining based agarose gel electrophoresis method
How it was run: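 Ex vivo relaxation assay with MCF7 whole-cell lysate as the Top1 source and supercoiled pBS (SK+) DNA. Compound either preincubated with lysate for 5 min before DNA, or added simultaneously; then 37 °C for 15 min. CPT control at 5 μM. Read on agarose gel; mean ± SD, n=3.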

[8] = molecular target: T1, DNA topoisomerase 1 (Homo sapiens); assay: Inhibition of topoisomerase-1- genomic DNA cleavage complex in human MCF7 cells at 20 uM after 12 hrs by ICE assay; type: cell-based
How it was run: (§3)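 ICE bioassay in MCF7 cells. Treatment was CPT (10 μM) or compound (20 μM) for 12 h, or CPT for 6 h then compound for a further 6 h. Genomic DNA (0.5–4 μg) probed with anti-Top1 antibody. Quantified with n = 3, ± SEM, t test.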

[9] = molecular target: T1, DNA topoisomerase 1 (Homo sapiens); assay: Inhibition of […]-induced topoisomerase-1- genomic DNA cleavage complex in human MCF7 cells at 20 uM after 6 hrs by ICE assay; type: cell-based; how it was run: as §3
MCF7 [10] = assay: Cytotoxicity against human MCF7 cells assessed as reduction in cell viability by MTT assay; type: functional, cell-based; how it was run: as §2
[11] = molecular target: T1, DNA topoisomerase 1 (Homo sapiens); assay: Inhibition of recombinant human topoisomerase-1 expressed in baculovirus infected sf9 cells assessed as reduction in cleavage complex formation with supercoiled pBS SK(+) DNA at 10 to 50 uM after 30 mins by ethidium bromide staining based agarose gel electrophoresis method
How it was run: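 Plasmid cleavage assay: 50 fmol supercoiled pBS (SK+) with 100 fmol recombinant Top1 plus compound or CPT, or Top1 with CPT before compound addition, at 37 °C for 30 min. Nicked (form II) and supercoiled (form I) DNA resolved by gel.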

MCF7 [12] = assay: Induction of ROS accumulation in human MCF7 cells at 10 uM by CM-H2DCFDA dye based spectrofluorometric method; type: functional, cell-based; details: TDE = time-dependent effect
How it was run: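 MCF7 cells treated with 10 μM for the indicated times, with 0.2% DMSO as vehicle control, or pretreated with NAC (10 mM) for 30 min. ROS read as DCF fluorescence from CM-H2DCFDA. Mean ± SD of three independent experiments.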

[13] = molecular target: T1, DNA topoisomerase 1 (Homo sapiens); assay: Inhibition of recombinant human EGFP-tagged topoisomerase-1- DNA cleavage complex formation at 20 uM after 10 mins by FRAP assay
How it was run: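 FRAP in living MCF7 cells transiently expressing EGFP-human Top1, 37 °C chamber. Treatment was CPT 5 μM or compound 20 μM for 10 min, or CPT for 10 min then compound for 10 min. A subnuclear spot was bleached for 30 ms at 488 nm; curves normalized to the prebleach signal.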

DNA topoisomerase 1 = molecular target: T2, DNA topoisomerase 1 (Homo sapiens, UniProt P11387); assay: Inhibition of recombinant human topoisomerase-1 expressed in baculovirus infected sf9 cells using supercoiled pBS SK(+) DNA as substrate preincubated for 5 mins followed by substrate addition measured after 15 mins by ethidium bromide staining based agarose gel electrophoresis method
T2 sequence (P11387 whole entry): T1 sequence (whole entry)
How it was run: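 Relaxation assay: 90 fmol supercoiled pBS (SK+) DNA with 30 fmol recombinant Top1 (Sf-9/baculovirus). Compound either preincubated with Top1 for 5 min before DNA addition, or added simultaneously with DNA; then 37 °C for 15 min. Vehicle 2% DMSO. Read on 1% agarose gel. EC50 from mean ± SD of three experiments.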

CN(C)c1ccc(-c2c3nc(c(-c4ccc(N(C)C)cc4)c4ccc([nH]4)c(-c4ccc(C(=O)O)cc4)c4nc(c(-c5ccc(C(=O)O)cc5)c5ccc2[nH]5)C=C4)C=C3)cc1
IC50 (MCF7 [1]): 8.15 µM | Activity (MCF7 [2]): inactive | Activity (MCF7 [3]): Active | Ratio EC50 [4]: 4 to 5 | IC50 [5]: 5.19 µM | IC50 (MCF7 [6]): 2240 nM | inhibition [7]: Active | inhibition [8]: Active | inhibition [9]: Active | IC50 (MCF7 [10]): 2170 nM | inhibition [11]: Active | Activity (MCF7 [12]): Tde | inhibition [13]: Active | EC50 (DNA topoisomerase 1): 381 nM
